In ChEMBL document CHEMBL1129286, “In vitro and in vivo studies of benzisoquinoline ligands for the brain synaptic vesicle monoamine transporter” (J Med Chem, 1996) one finds ID/g and Ki data, which are given here for seven compounds.

Assay [1] relates to Mus musculus. The assay can be described thus: Competition of compound for the in vivo localization of [11C] Methoxytetrabenazine in mouse Hyphalamus; %ID/g (%injected dose/g). Type of assay: functional, organism-based. In short, it runs like this:
(§1)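 CD-1 mice anesthetized with diethyl ether, given by tail vein a mixture of [11C]methoxytetrabenazine (100-300 µCi) plus 10 mg/kg test compound in 10% ethanol in saline, then allowed to recover. Controls received radiotracer in saline with no competitor. Killed under ether at 15 min, regional brain radioactivity read as %ID/g; mean ± SD, unpaired Student's t-test versus controls.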

In assay [2] the target is Synaptic vesicular amine transporter (Rattus norvegicus, UniProt Q01827). The assay can be described thus: In vitro inhibition of [3H]- Methoxytetrabenazine binding to rat brain vesicular monoamine transporter 2 (VMAT2). In short, it runs like this: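 Autoradiographic competition on rat brain coronal sections (20, caudate-putamen level) on slides. Sections prewashed at 25 °C in sucrose buffer (300 mM sucrose, 50 mM Tris, 1 mM EDTA, pH 8.0), then incubated 3 h with 10 nM [3H]methoxytetrabenazine and test drug from 1 nM. Washed 3 × 3 min, dipped in 4 °C water, air-dried, film-exposed 2 weeks.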

Assay [3] concerns Mus musculus. The assay can be described thus: Competition of compound for the in vivo localization of [11C] Methoxytetrabenazine in mouse Striatum; %ID/g (%injected dose/g). Type of assay: functional, organism-based. The method in brief: as §1

Chain of Synaptic vesicular amine transporter (Q01827 whole entry): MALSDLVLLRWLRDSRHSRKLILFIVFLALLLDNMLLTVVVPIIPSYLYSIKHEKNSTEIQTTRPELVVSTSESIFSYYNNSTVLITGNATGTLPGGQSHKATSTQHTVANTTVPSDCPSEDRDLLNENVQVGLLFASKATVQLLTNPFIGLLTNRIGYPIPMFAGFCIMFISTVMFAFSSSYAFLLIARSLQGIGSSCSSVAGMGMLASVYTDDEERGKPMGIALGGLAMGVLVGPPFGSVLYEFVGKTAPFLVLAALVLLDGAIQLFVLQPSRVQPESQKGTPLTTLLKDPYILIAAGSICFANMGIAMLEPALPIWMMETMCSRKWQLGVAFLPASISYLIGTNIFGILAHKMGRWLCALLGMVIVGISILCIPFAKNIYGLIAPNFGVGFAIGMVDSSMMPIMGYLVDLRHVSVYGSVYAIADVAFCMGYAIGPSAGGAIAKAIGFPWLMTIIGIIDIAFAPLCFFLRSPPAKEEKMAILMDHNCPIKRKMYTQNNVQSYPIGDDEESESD

Consider `COc1cc2c(cc1OC)[C@H]1C[C@](C)(O)[C@H](CC(C)C)CN1CC2`, for which the ID/g turned out to be 1.79% with Mus musculus [1] and 2.35% in the assay on Mus musculus [3]. Further, the affinity in assay [2], expressed as Ki, was 12 nM.

For the compound `CC[C@]1(O)C[C@@H]2c3cc(OC)c(OC)cc3CCN2C[C@H]1CC(C)C`, the ID/g worked out at 2% with Mus musculus [1] and 3.24% in the assay with Mus musculus [3]. Further, the affinity in assay [2], expressed as Ki, was 42 nM.

`COc1cc2c(cc1OC)[C@H]1C[C@@](O)(CC(C)C)[C@H](CC(C)C)CN1CC2`: the ID/g is 2.93% in the assay with Mus musculus [1] and 5.33% in the assay on Mus musculus [3]. Further, in assay [2], the Ki came out at 33 nM.

In the case of `COc1cc2c(cc1OC)[C@H]1C[C@@](C)(O)[C@H](CC(C)C)CN1CC2`, the results for the ID/g with Mus musculus [1] and with Mus musculus [3] were 1.96% and 2.09%, respectively. The affinity in assay [2] corresponds to a Ki of 2.6 nM.

`COc1cc2c(cc1OC)[C@H]1CC(=O)[C@H](CC(C)C)CN1CC2`: the ID/g with Mus musculus [1] is 1.71%; with Mus musculus [3], 2.26%.

Consider `COc1cc2c(cc1OC)[C@H]1C[C@@](O)(C(C)C)[C@H](CC(C)C)CN1CC2`, for which the ID/g with Mus musculus [1] was 3.06%; in the assay with Mus musculus [3], 6.21%. The Ki in assay [2] came out at 136 nM.

For the compound `CCC[C@]1(O)C[C@@H]2c3cc(OC)c(OC)cc3CCN2C[C@H]1CC(C)C`, the ID/g came to 1.96% in the assay with Mus musculus [1] and 4.26% in the assay on Mus musculus [3]. For the same compound, the affinity in assay [2], expressed as Ki, was 84 nM.

In general, Ki refers to the dissociation constant of the complex between target and ligand, obtained from inhibition or displacement. A high value points to a looser hold on the target.
